Results reported in ChEMBL document CHEMBL1136954, “Toward the back-up of boceprevir (SCH 503034): discovery of new extended P4-capped ketoamide inhibitors of hepatitis C virus NS3 serine protease with improved potency and pharmacokinetic profiles” (J Med Chem, 2009).

Tests used:
[1] = Inhibition of HCV NS4A-tethered single chain NS3 serine protease by spectrophotometric assay; parameters: species or system Hepacivirus hominis
How it was run: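 Continuous assay with NS4A-tethered single-chain NS3 serine protease; potency given as Ki*.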

Hepatitis C virus = test: Antiviral activity against Hepatitis C virus genotype 1 infected in human hepatocytes by replicon assay; assay type: functional, Hepacivirus hominis; conditions: genotype 1, Hepatocyte
How it was run: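 HCV genotype 1 replicon cell assay; EC90 reported, within 3-fold at 95% confidence for a single assay and within 2-fold for multiple assays.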

[2] = Cytotoxicity against human hepatocytes assessed as effect on GAPDH RNA level […]; assay type: cell-based, Hepatocyte
How it was run: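 Counter-screen for cellular toxicity measuring GAPDH; CC50 reported.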

| SMILES | Ki [1] | EC90 (Hepatitis C virus) | CC50 [2] |
| --- | --- | --- | --- |
| CC1(NC(=O)N[C@H](C(=O)N2C[C@H]3[C@@H](C2C(=O)NC(CC2CCC2)C(=O)C(N)=O)C3(C)C)C(C)(C)C)CCCCC1 (stereo not given in full) | 8 nM | 200 nM | > 5000 nM |
| CC(C)[C@H](NC(=O)N[C@H](C(=O)N1C[C@H]2[C@@H]([C@H]1C(=O)NC(CC1CC1)C(=O)C(N)=O)C2(C)C)C(C)(C)C)C(=O)OCc1ccccc1 (mixture of isomers) | 13 nM | 35 nM | > 5000 nM |
| CC(C)(C)[C@H](NC(=O)NC1(C(=O)OCc2ccccc2)CC1)C(=O)N1C[C@H]2[C@@H]([C@H]1C(=O)NC(CC1CC1)C(=O)C(N)=O)C2(C)C (mixture of isomers) | 170 nM | 1000 nM | > 5000 nM |
| CC(C)[C@H](NC(=O)N[C@H](C(=O)N1C[C@H]2[C@@H]([C@H]1C(=O)NC(CC1CC1)C(=O)C(N)=O)C2(C)C)C(C)(C)C)C(=O)C(C)(C)C (mixture of isomers) | 12 nM | 200 nM | > 5000 nM |
| CC(C)C(=O)[C@@H](NC(=O)N[C@H](C(=O)N1C[C@H]2[C@@H]([C@H]1C(=O)NC(CC1CC1)C(=O)C(N)=O)C2(C)C)C(C)(C)C)C(C)C (mixture of isomers) | 12 nM | 150 nM | > 5000 nM |
| CC(C)(C)[C@H](NC(=O)N[C@H](C(=O)OCc1ccccc1)C1CCCCC1)C(=O)N1C[C@H]2[C@@H]([C@H]1C(=O)NC(CC1CC1)C(=O)C(N)=O)C2(C)C (mixture of isomers) | 10 nM | 20 nM | > 5000 nM |
| CC(C)(C)[C@H](NC(=O)NC1(C(=O)NS(=O)(=O)c2ccccc2)CCCCC1)C(=O)N1C[C@H]2[C@@H]([C@H]1C(=O)NC(CC1CC1)C(=O)C(N)=O)C2(C)C (mixture of isomers) | 110 nM | 5000 nM | > 5000 nM |
| CC(C)[C@H](NC(=O)N[C@H](C(=O)N1C[C@H]2[C@@H]([C@H]1C(=O)NC(CC1CC1)C(=O)C(N)=O)C2(C)C)C(C)(C)C)C(=O)C1CCC1 (mixture of isomers) | 20 nM | 350 nM | > 5000 nM |
| CC(C)[C@H](NC(=O)N[C@H](C(=O)N1C[C@H]2[C@@H]([C@H]1C(=O)NC(CC1CC1)C(=O)C(N)=O)C2(C)C)C(C)(C)C)c1nnn[nH]1 (mixture of isomers) | 10 nM | 1000 nM | > 5000 nM |
| CC(C)(C)[C@H](NC(=O)N[C@H](C(=O)OCc1ccccc1)C1CCCC1)C(=O)N1C[C@H]2[C@@H]([C@H]1C(=O)NC(CC1CC1)C(=O)C(N)=O)C2(C)C (mixture of isomers) | 9 nM | 25 nM | > 5000 nM |
| CC(C)[C@](C)(NC(=O)N[C@H](C(=O)N1C[C@H]2[C@@H]([C@H]1C(=O)NC(CC1CC1)C(=O)C(N)=O)C2(C)C)C(C)(C)C)C(=O)OCc1ccccc1 (mixture of isomers) | 44 nM | 500 nM | > 5000 nM |
| CC(C)[C@@H](Cc1ccccc1)NC(=O)N[C@H](C(=O)N1C[C@H]2[C@@H]([C@H]1C(=O)NC(CC1CC1)C(=O)C(N)=O)C2(C)C)C(C)(C)C (mixture of isomers) | 59 nM |  | > 5000 nM |
| CO/N=C(\c1ccccc1)[C@@H](NC(=O)N[C@H](C(=O)N1C[C@H]2[C@@H]([C@H]1C(=O)NC(CC1CC1)C(=O)C(N)=O)C2(C)C)C(C)(C)C)C(C)C (mixture of isomers) | 50 nM |  | > 5000 nM |
| CC(C)(C)[C@H](NC(=O)NC1(C(=O)O)CCCCC1)C(=O)N1C[C@H]2[C@@H]([C@H]1C(=O)NC(CC1CC1)C(=O)C(N)=O)C2(C)C (mixture of isomers) | 9 nM | 5000 nM | > 5000 nM |
| CC(C)[C@H](NC(=O)N[C@H](C(=O)N1C[C@H]2[C@@H]([C@H]1C(=O)NC(CC1CC1)C(=O)C(N)=O)C2(C)C)C(C)(C)C)C(=O)C1CCCCC1 (mixture of isomers) | 13 nM | 200 nM | > 5000 nM |
| CC(C)[C@H](NC(=O)N[C@H](C(=O)N1C[C@H]2[C@@H]([C@H]1C(=O)NC(CC1CC1)C(=O)C(N)=O)C2(C)C)C(C)(C)C)C(=O)NS(=O)(=O)c1ccccc1 (mixture of isomers) | 6 nM | 5000 nM | > 5000 nM |

| SMILES | Ki [1] | EC90 (Hepatitis C virus) | CC50 [2] |
| --- | --- | --- | --- |
| C[C@@H](OC(=O)C1(NC(=O)N[C@H](C(=O)N2C[C@H]3[C@@H]([C@H]2C(=O)NC(CC2CC2)C(=O)C(N)=O)C3(C)C)C(C)(C)C)CCCCC1)c1ccccc1 (mixture of isomers) | 80 nM | 600 nM | > 5000 nM |
| CC(C)(C)[C@H](NC(=O)N[C@H](C(=O)N1C[C@H]2[C@@H]([C@H]1C(=O)NC(CC1CC1)C(=O)C(N)=O)C2(C)C)C(C)(C)C)C(=O)OCc1ccccc1 (mixture of isomers) | 67 nM | 50 nM | > 5000 nM |
| CC(C)(C)[C@H](NC(=O)NC1(C(=O)OCc2ccccc2)CCCC1)C(=O)N1C[C@H]2[C@@H]([C@H]1C(=O)NC(CC1CC1)C(=O)C(N)=O)C2(C)C (mixture of isomers) | 58 nM | 30 nM | > 5000 nM |
| CC(C)[C@H](NC(=O)N[C@H](C(=O)N1C[C@H]2[C@@H]([C@H]1C(=O)NC(CC1CC1)C(=O)C(N)=O)C2(C)C)C(C)(C)C)[C@H](O)c1ccccc1 (mixture of isomers) | 77 nM |  | > 5000 nM |
| CC(C)(C)[C@H](NC(=O)NC1(C(=O)c2ccccc2)CCCCC1)C(=O)N1C[C@H]2[C@@H]([C@H]1C(=O)NC(CC1CC1)C(=O)C(N)=O)C2(C)C (mixture of isomers) | 100 nM | 2000 nM | > 5000 nM |
| CC(C)(NC(=O)N[C@H](C(=O)N1C[C@H]2[C@@H]([C@H]1C(=O)NC(CC1CC1)C(=O)C(N)=O)C2(C)C)C(C)(C)C)C(=O)OCc1ccccc1 (mixture of isomers) | 210 nM | 1480 nM | > 5000 nM |
| C=C(c1ccccc1)[C@@H](NC(=O)N[C@H](C(=O)N1C[C@H]2[C@@H]([C@H]1C(=O)NC(CC1CC1)C(=O)C(N)=O)C2(C)C)C(C)(C)C)C(C)C (mixture of isomers) | 50 nM |  | > 5000 nM |
| CC(C)[C@H](NC(=O)N[C@H](C(=O)N1C[C@H]2[C@@H]([C@H]1C(=O)NC(CC1CC1)C(=O)C(N)=O)C2(C)C)C(C)(C)C)C(=O)O[C@H](C)c1ccccc1 (mixture of isomers) | 80 nM | 600 nM | > 5000 nM |
| CC(C)(C)[C@H](NC(=O)NC1(C(=O)NCc2ccccc2)CCCCC1)C(=O)N1C[C@H]2[C@@H]([C@H]1C(=O)NC(CC1CC1)C(=O)C(N)=O)C2(C)C (mixture of isomers) | 44 nM | 5000 nM | > 5000 nM |
| CC(C)(C)[C@H](NC(=O)NC1(COC(=O)c2ccccc2)CCCCC1)C(=O)N1C[C@H]2[C@@H]([C@H]1C(=O)NC(CC1CC1)C(=O)C(N)=O)C2(C)C (mixture of isomers) | 120 nM | 1000 nM | > 5000 nM |
| C=CCNC(=O)C(=O)C(CCCC)NC(=O)[C@@H]1[C@@H]2[C@H](CN1C(=O)[C@@H](NC(=O)N[C@H](C(=O)C1CC1)C1CCCCC1)C(C)(C)C)C2(C)C (mixture of isomers) | 38 nM | 900 nM | > 5000 nM |
| CC(C)(C)[C@H](NC(=O)N[C@H](C(=O)OCc1ccccc1)C1CC1)C(=O)N1C[C@H]2[C@@H]([C@H]1C(=O)NC(CC1CC1)C(=O)C(N)=O)C2(C)C (mixture of isomers) | 10 nM | 20 nM | > 5000 nM |
| C=CCNC(=O)C(=O)C(CC1CC1)NC(=O)[C@@H]1[C@@H]2[C@H](CN1C(=O)[C@@H](NC(=O)N[C@H](C(=O)C1CC1)C1CCCCC1)C(C)(C)C)C2(C)C (mixture of isomers) | 27 nM | 450 nM | > 5000 nM |
| CC(C)[C@@](C)(NC(=O)N[C@H](C(=O)N1C[C@H]2[C@@H]([C@H]1C(=O)NC(CC1CC1)C(=O)C(N)=O)C2(C)C)C(C)(C)C)C(=O)OCc1ccccc1 (mixture of isomers) | 290 nM |  | > 5000 nM |
| CO[C@H](c1ccccc1)[C@@H](NC(=O)N[C@H](C(=O)N1C[C@H]2[C@@H]([C@H]1C(=O)NC(CC1CC1)C(=O)C(N)=O)C2(C)C)C(C)(C)C)C(C)C (mixture of isomers) | 60 nM |  | > 5000 nM |
| CC(=O)[C@@H](NC(=O)N[C@H](C(=O)N1C[C@H]2[C@@H]([C@H]1C(=O)NC(CC1CC1)C(=O)C(N)=O)C2(C)C)C(C)(C)C)C(C)C (mixture of isomers) | 14 nM | 400 nM | > 5000 nM |
